Source: article PMC12067261 (Proceedings of the National Academy of Sciences of the …, 2025)
Values after ≈ are worked out from the molar mass of the structure shown. Values joined by “and” are separate entries in the source; they are usually repeats but may differ in a detail not shown here. Equal values may be shown once. Read-outs that look alike come from different tables or passages of the source.

Key:
[1] = in vitro; conditions: human, plasma
[2] = system: Mab type strain ATCC19977; assay: microbe, parasite or virus in culture; conditions: Mycobacteroides abscessus, ATCC19977, read-out: IC50 in CAMHB
[3] = as published previously ref 28; cited from earlier work
[4] = system: Mab ATCC19977; assay: Spontaneous mutant selection; assay type: cell-based, Mycobacterium abscessus; conditions: solid medium containing 4× MIC
[5] = system: intracellular Mab ATCC19977 in THP-1 macrophages; assay type: cell-based, Mycobacterium abscessus; conditions: 48 h treatment, compared to the start of treatment
Method in brief: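 Intracellular bactericidal assay in THP-1-derived macrophages infected with M. abscessus subsp. abscessus ATCC19977. Test compound was added 2 h after infection at 1 and 10 µM and left on for 48 h. Each condition was run in technical triplicate.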

[6] = Pharmacokinetic studies in mice; assay type: in vivo, CD-1 mice
[7] = system: intracellular M. abscessus ATCC 19977 pTEC27 in THP-1 macrophages; assay: Growth inhibition of intracellular Mab in THP-1 derived macrophages; assay type: cell-based, Mycobacterium abscessus; conditions: Mycobacteroides abscessus, ATCC19977, THP-1, read-out: MacIC50
[8] = system: THP-1 derived macrophages; assay: Uptake into THP-1 macrophages; assay type: in vitro ADME; conditions: intracellular to extracellular concentration ratio
[9] = system: M. abscessus subsp. abscessus ATCC 19977; assay: Efficacy in the GM-CSF KO mouse model of acute Mab infection; assay type: in vivo, GM-CSF KO (B6.129S-Csf2tm1Mlg/J) mice; conditions: 7 daily oral doses, 25 mg/kg
[10] = system: 76 M. abscessus clinical isolates covering the 3 Mab subspecies; assay: microbe, parasite or virus in culture; assay type: cell-based, Mycobacterium abscessus; conditions: Mycobacteroides abscessus
[11] = system: Mab ATCC19977 replicating cultures; assay: microbe, parasite or virus in culture; assay type: cell-based, Mycobacterium abscessus subsp. abscessus
[12] = system: CYP3A4 mRNA; assay: CYP3A4 induction at the mRNA level in human hepatocytes; assay type: in vitro ADME
[13] = system: Mab type strain ATCC19977
[14] = system: Mab ATCC19977 (wild type); assay type: cell-based, Mycobacterium abscessus subsp. abscessus; conditions: concentration that inhibits 90% growth
[15] = Caseum binding; assay type: in vitro ADME
[16] = system: HepG2 cells; assay: Cytotoxicity assays; assay type: cell-based, human; conditions: indirect measure of selectivity
[17] = Table 2

For `O=C1CCc2c(OC[C@]3(O)CCN(c4c(F)cc(Cl)cc4F)C[C@H]3O)ccc(F)c2N1` [OPC-167832, Quabodepistat], the fraction unbound [1] is given as 0.0122, the IC50 [2] is given as 120 nM and the plasma fu [3] is given as ~ 1%.
In the case of `CO[C@H]1/C=C/O[C@@]2(C)Oc3c(C)c(O)c4c(c3C2=O)C2=NC3(CCN(CC(C)C)CC3)NC2=C(NC(=O)/C(C)=C\C=C\[C@H](C)[C@H](O)[C@@H](C)[C@@H](O)[C@@H](C)[C@H](OC(C)=O)[C@@H]1C)C4=O` [RBT, Rifabutin], the frequency of resistance [4] is reported as 2.6 × 10^−8, the “activity against intracellular Mab in macrophages at 1 and 10 µM” value [5] is reported as “did not inhibit intracellular growth of Mab” and the “fAUC/MIC at 10 mg/kg” value ([6]; AUC corrected for fraction unbound) is reported as 0.2. The Bioavailability ([6]; CD-1 mice, oral) was 69.2%, the half-life ([6]; female, CD-1, mouse, plasma) was 258 min and the clearance ([6]; female, CD-1, mouse, plasma, iv, 5 mg/kg) was 10.3 mL/min/kg. For the same molecule, the Vd ([6]; female, CD-1, mouse, plasma, iv, 5 mg/kg, Vd, CD-1 mice, i.v. 5 mg/kg) was 3.9 L/kg, the “plasma concentrations relative to potency values” ([6]; oral 25 mg/kg, CD-1 mice) was “did not achieve therapeutic concentrations” and the fraction unbound ([1]; fu human, human plasma) was 0.036. It also gave a fraction unbound ([1]; plasma fu (human), Table 2) of 0.0384, an IC50 [2] of 1200 nM and an IC50 [7] of 700 nM. The “THP-1 IC/EC” value [8] was 26, the “effect on lung bacterial burden” value [9] was “neither reduced lung burden nor prevented bacterial growth” and the MIC50 ([10]; read-out: MIC50 against clinical isolates) was 4.7 µM (≈ 3.98 µg/mL). For the same molecule, the MIC90 ([10]; read-out: MIC90 against clinical isolates) was 9.1 µM (≈ 7.71 µg/mL), the MBC ([11]; Mycobacteroides abscessus, ATCC19977, read-out: MBC90) was 3.5 µM (≈ 2.96 µg/mL) and the “kill plateau at 8× MIC” value ([11]; replicating cultures, 3 d) was “approximately 2 log”. The “CYP3A4 induction @ 1 µM” value ([12]; 1 µM) was 33 fold and 33.4 fold, the “CYP3A4 induction @ 10 µM” value ([12]; 10 µM) was 43 fold and 42.7 fold and the IC50 serum shift [13] was 8.1 fold. For the same molecule, the “WT Mab MIC” value [14] was 2.0 µM, the fraction unbound [15] was 0.0094 and the “HepG2 CC50/MIC” value [16] was 154.
With `CO[C@H]1/C=C/O[C@@]2(C)Oc3c(C)c(O)c4c(c3C2=O)C2=NC3(CCN(CC(C)C)CC3)NC2=C(NC(=O)/C(C)=C/C=C/[C@H](C)[C@H](O)[C@@H](C)[C@@H](O)[C@@H](C)[C@H](OC(=O)Nc2c(C)nc3ccccn23)[C@@H]1C)C4=O` [UMN-131] the “plasma fu (human)” value [17] was 6.55%, the IC50 serum shift [13] was 3.3 fold and the IC50 ([13]; read-out: IC50 in 1:1 CAMHB:hSerum, 1:1 CAMHB:human serum) was 200 nM. The IC50 ([13]; read-out: IC50 in CAMHB, CAMHB devoid of plasma proteins) was 60 nM.
